Measurements taken from ChEMBL document CHEMBL4765418, “Discovery of novel quinazolinone derivatives as potential anti-HBV and anti-HCC agents” (Eur J Med Chem, 2020).
The source made the active and inactive calls. No cut-off for these calls is given here.

Tests used:
Hepatitis B virus [1] = test: Antiviral activity against HBV infected in human HepG2.2.15 cells assessed as inhibition of HBsAg production supplemented with fresh medium containing compound every 3 days for 6 days by EIA relative to control; type: functional, HepG2 2.2.15; details: time 6 day
HepG2 [2] = test: Induction of apoptosis in human HepG2 cells assessed as viable cells at 5 uM after 48 hrs by Annexin-V FITC/propidium iodide staining based flow cytometric analysis (reference value: 97.07%); details: HepG2, 48 h
HepG2 [3] = test: Induction of apoptosis in human HepG2 cells assessed as early apoptotic cells at 5 uM after 48 hrs by Annexin-V FITC/propidium iodide staining based flow cytometric analysis (reference value: 1.68%)
HepG2 [4] = test: Induction of apoptosis in human HepG2 cells assessed as late apoptotic cells at 20 uM after 48 hrs by Annexin-V FITC/propidium iodide staining based fluorescence microscopic analysis (reference value: 1.11%); type: functional
HepG2 [5] = test: Induction of apoptosis in human HepG2 cells assessed as necrotic cells at 20 uM after 48 hrs by Annexin-V FITC/propidium iodide staining based fluorescence microscopic analysis (reference value: 0.14%); type: functional
HepG2 [6] = test: Induction of apoptosis in human HepG2 cells assessed as viable cells at 10 uM after 48 hrs by Annexin-V FITC/propidium iodide staining based fluorescence microscopic analysis (reference value: 97.07%); type: functional; details: read-out: Activity
HepG2 [7] = test: Induction of apoptosis in human HepG2 cells assessed as down regulation of Bcl-2 expression measured after 48 hrs by Western blot analysis; type: functional, cell-based
In short: (§1)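 HepG2 cells treated 5, 10 or 20 μM for 48 h, lysed; 40 μg protein/lane resolved by SDS-PAGE, transferred to PVDF, blocked in 5% nonfat milk, probed overnight at 4 °C with mouse anti-Bad, Bax, Bcl-2 or Bcl-xl, then secondary antibody 2 h. ECL detection; band densities expressed relative to GAPDH.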

Huh-7 = test: Antiproliferative activity against human Huh-7 cells assessed as inhibition of cell proliferation after 72 hrs by MTT assay; type: functional, cell-based; details: Huh-7, 72 h
In short: (§2)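 Cells seeded in 96-well plates and grown 24 h to reach exponential growth, then exposed to test compounds in culture medium for 72 h. Viability read by MTT absorbance at 490 nm relative to untreated cells. IC50 is the concentration giving 50% inhibition of proliferation.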

HepG2 [8] = test: Induction of apoptosis in human HepG2 cells assessed as necrotic cells at 10 uM after 48 hrs by Annexin-V FITC/propidium iodide staining based fluorescence microscopic analysis (reference value: 0.14%); type: functional
HepG2 [9] = test: Induction of apoptosis in human HepG2 cells assessed as viable cells at 20 uM after 48 hrs by Annexin-V FITC/propidium iodide staining based fluorescence microscopic analysis (reference value: 97.07%); type: functional; details: read-out: Activity
HepG2 [10] = test: Induction of apoptosis in human HepG2 cells assessed as early apoptotic cells at 10 uM after 48 hrs by Annexin-V FITC/propidium iodide staining based fluorescence microscopic analysis (reference value: 1.68%); type: functional
Hepatitis B virus [11] = test: Antiviral activity against lamivudine and entecavir-resistant HBV harboring rtL180 M/rtM204V/rtT184L mutant infected in human HepG2.2.15 cells assessed as inhibition of DNA replication at 0.8 uM supplemented with fresh medium containing compound every 2 days for 6 days by RT-PCR analysis relative to control; type: functional; details: HepG2 2.2.15, 144 h, time 6 day
Hepatitis B virus [12] = test: Antiviral activity against HBV infected in human HepG2.2.15 cells assessed as inhibition of DNA replication at 0.8 uM supplemented with fresh medium containing compound every 2 days for 6 days by RT-PCR analysis relative to control; type: functional; details: HepG2 2.2.15, 144 h, time 6 day
In short: (§3)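 HepG2 2.2.15 cells (2×10^5/well, 24-well) left 24 h to recover from trypsinization, then given fresh medium with compound (single-point screen at 0.8 μM), renewed every 2 days for 6 days. Intracellular HBV DNA extracted and quantified by real-time PCR. IC50 is the dose giving 50% inhibition of DNA replication, taken from dose–response.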

HepG2 [13] = test: Induction of apoptosis in human HepG2 cells assessed as late apoptotic cells at 10 uM after 48 hrs by Annexin-V FITC/propidium iodide staining based fluorescence microscopic analysis (reference value: 1.11%); type: functional
HepG2 [14] = test: Induction of apoptosis in human HepG2 cells assessed as late apoptotic cells at 5 uM after 48 hrs by Annexin-V FITC/propidium iodide staining based flow cytometric analysis (reference value: 1.11%)
HepG2 [15] = test: Antiproliferative activity against human HepG2 cells assessed as inhibition of cell proliferation after 72 hrs by MTT assay; type: functional, cell-based; details: HepG2, 72 h; in short: as §2
HepG2 [16] = test: Induction of apoptosis in human HepG2 cells assessed as nuclear fragmentation at 5 to 20 uM after 48 hrs by Hoechst 33342 staining based fluorescence microscopic analysis; type: functional, cell-based; details: dose 5-20 µM
In short: (§4)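 HepG2 cells (5×10^4/well, six-well) exposed to 5, 10 or 20 μM for 48 h, washed with PBS, fixed in 4% paraformaldehyde 30 min, stained with Hoechst 33342 (20 μg/mL) 15 min at room temperature in the dark. Nuclear fragmentation and chromatin condensation scored by fluorescence microscopy.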

HepG2 [17] = test: Induction of apoptosis in human HepG2 cells assessed as up regulation of Bad expression measured after 48 hrs by Western blot analysis; type: functional, cell-based; in short: as §1
HepG2 [18] = test: Induction of apoptosis in human HepG2 cells assessed as early apoptotic cells at 20 uM after 48 hrs by Annexin-V FITC/propidium iodide staining based fluorescence microscopic analysis (reference value: 1.68%); type: functional
HepG2 [19] = test: Induction of apoptosis in human HepG2 cells assessed as necrotic cells at 5 uM after 48 hrs by Annexin-V FITC/propidium iodide staining based flow cytometric analysis (reference value: 0.14%)
[20] = Selectivity index, ratio of CC50 for human HepG2 2.2.15 cells to IC50 for antiviral activity against HBV infected in human HepG2.2.15 cells assessed as inhibition of DNA replication; type: toxicity, cell-based; details: read-out: Ratio CC50/IC50
HepG2 [21] = test: Induction of apoptosis in human HepG2 cells assessed as down regulation of Bcl-xl expression measured after 48 hrs by Western blot analysis; type: functional, cell-based; in short: as §1
[22] = Cytotoxicity against human HepG2 2.2.15 cells assessed as reduction in cell viability measured after 72 hrs by MTT assay; type: cell-based
In short: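 HepG2 2.2.15 cells (HBV-producing; grown in DMEM with 10% FBS, penicillin/streptomycin and 0.38 mg/mL G418) seeded in 96-well plates and grown 24 h, then treated 72 h with compounds. Viability read by MTT absorbance at 490 nm relative to untreated cells. CC50 is the dose causing 50% cell death.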

HepG2 [23] = test: Induction of apoptosis in human HepG2 cells assessed as chromatin condensation at 5 to 20 uM after 48 hrs by Hoechst 33342 staining based fluorescence microscopic analysis; type: functional, cell-based; details: dose 5-20 µM; in short: as §4
Hepatitis B virus [24] = test: Antiviral activity against HBV infected in human HepG2.2.15 cells assessed as inhibition of DNA replication supplemented with fresh medium containing compound every 2 days for 6 days by RT-PCR analysis; type: functional, organism-based; details: HepG2 2.2.15; in short: as §3
SK-HEP1 = test: Antiproliferative activity against human SK-HEP1 cells assessed as inhibition of cell proliferation after 72 hrs by MTT assay; type: functional, cell-based; details: SK-HEP1, 72 h; in short: as §2
HepG2 [25] = test: Induction of apoptosis in human HepG2 cells assessed as up regulation of Bax expression measured after 48 hrs by Western blot analysis; type: functional, cell-based; in short: as §1

Structure (SMILES): CN(C)CCCOc1ccc2nc(SCc3ccccc3)n(Cc3ccco3)c(=O)c2c1
- inhibition (INH) (Hepatitis B virus [1]): 4.55%
- viability at 5 µM (HepG2 [2]): 81.5%
- Activity (HepG2 [3]): 13.07%
- Activity (HepG2 [4]): 31.67%
- Activity (HepG2 [5]): 5.12%
- viability at 10 µM (HepG2 [6]): 57.5%
- Activity (HepG2 [7]): Dose-dependent effect
- IC50 (Huh-7): 6.42 µM
- Activity (HepG2 [8]): 4.5%
- viability at 20 µM (HepG2 [9]): 22.9%
- Activity (HepG2 [10]): 23.83%
- inhibition at 0.8 µM (Hepatitis B virus [11]): 64%
- inhibition at 0.8 µM (Hepatitis B virus [12]): 67.3%
- Activity (HepG2 [13]): 14.15%
- Activity (HepG2 [14]): 4.88%
- IC50 (HepG2 [15]): 5.44 µM
- Activity (HepG2 [16]): Active
- Activity (HepG2 [17]): Dose-dependent effect
- Activity (HepG2 [18]): 40.31%
- Activity (HepG2 [19]): 0.49%
- selectivity ratio [20]: > 17.2
- Activity (HepG2 [21]): Dose-dependent effect
- CC50 at 72 h [22]: > 10 µM
- Activity (HepG2 [23]): Active
- IC50 (Hepatitis B virus [24]): 0.58 µM
- IC50 (SK-HEP1): 6.75 µM
- Activity (HepG2 [25]): Dose-dependent effect
